Measured values published in ChEMBL document CHEMBL1125384, “Inhibitors of sterol synthesis. 3 beta,25-dihydroxy-5 alpha-cholest-8(14)-en-15-one, an active metabolite of 3 beta-hydroxy-5 alpha-cholest-8(14)-en-15-one” (J Med Chem, 1992).

Assays:
[1] = biological target: T1, 3-hydroxy-3-methylglutaryl-coenzyme A reductase (Homo sapiens) (UniProt P04035); experiment: % control of HMG-CoA reductase activity in CHO-K1 cells at a concentration of 2.5 uM; format: cell-based; conditions: Cricetulus griseus
T1 sequence (whole entry): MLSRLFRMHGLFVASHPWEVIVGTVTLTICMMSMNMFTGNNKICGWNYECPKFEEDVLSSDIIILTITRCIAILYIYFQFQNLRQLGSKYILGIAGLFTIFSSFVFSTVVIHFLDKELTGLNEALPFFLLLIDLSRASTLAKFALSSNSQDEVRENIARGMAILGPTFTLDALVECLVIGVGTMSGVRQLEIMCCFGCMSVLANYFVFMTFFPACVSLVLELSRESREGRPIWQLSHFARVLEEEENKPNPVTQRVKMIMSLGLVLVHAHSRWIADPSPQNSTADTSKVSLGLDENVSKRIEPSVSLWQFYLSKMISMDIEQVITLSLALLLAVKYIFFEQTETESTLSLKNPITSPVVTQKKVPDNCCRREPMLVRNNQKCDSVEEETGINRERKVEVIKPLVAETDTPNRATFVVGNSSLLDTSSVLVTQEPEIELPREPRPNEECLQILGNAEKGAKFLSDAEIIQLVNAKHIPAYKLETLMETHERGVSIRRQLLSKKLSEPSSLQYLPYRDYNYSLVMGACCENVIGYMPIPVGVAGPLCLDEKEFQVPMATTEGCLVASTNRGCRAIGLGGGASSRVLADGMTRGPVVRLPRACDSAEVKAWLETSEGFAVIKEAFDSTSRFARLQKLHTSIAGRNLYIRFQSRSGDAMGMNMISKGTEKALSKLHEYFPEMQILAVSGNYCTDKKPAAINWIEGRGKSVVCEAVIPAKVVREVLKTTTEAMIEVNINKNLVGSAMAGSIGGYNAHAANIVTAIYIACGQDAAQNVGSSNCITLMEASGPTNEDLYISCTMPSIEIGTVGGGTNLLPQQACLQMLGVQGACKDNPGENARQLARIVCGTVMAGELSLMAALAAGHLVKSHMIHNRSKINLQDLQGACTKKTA
In short: (§1)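 CHO-K1 cells were exposed to the sterol at 0.0–2.5 μM. HMG-CoA reductase specific activity was measured in pmol min⁻¹ mg⁻¹ protein and expressed as % of the activity in sterol-free control cells. Assays were run in triplicate, with variation given as SD.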

[2] = biological target: T1, 3-hydroxy-3-methylglutaryl-coenzyme A reductase (Homo sapiens); experiment: % control of HMG-CoA reductase activity in CHO-K1 cells at a concentration of 1.0 uM; format: cell-based; conditions: Cricetulus griseus; in short: as §1
[3] = biological target: T1, 3-hydroxy-3-methylglutaryl-coenzyme A reductase (Homo sapiens); experiment: % control of HMG-CoA reductase activity in CHO-K1 cells at a concentration of 0.25 uM; format: cell-based; conditions: Cricetulus griseus; in short: as §1
[4] = biological target: T1, 3-hydroxy-3-methylglutaryl-coenzyme A reductase (Homo sapiens); experiment: % control of HMG-CoA reductase activity in CHO-K1 cells at a concentration of 0.5 uM; format: cell-based; conditions: Cricetulus griseus; in short: as §1
[5] = biological target: 3-hydroxy-3-methylglutaryl-coenzyme A reductase (Cricetulus griseus) (UniProt P00347); experiment: % control of HMG-CoA reductase activity in CHO-K1 cells at a concentration of 0.0 uM
[6] = biological target: 3-hydroxy-3-methylglutaryl-coenzyme A reductase (Cricetulus griseus) (UniProt P00347); experiment: % control of HMG-CoA reductase activity in CHO-K1 cells at a concentration of 0.1 uM

3-hydroxy-3-methylglutaryl-coenzyme A reductase (Cricetulus griseus), sequence (P00347 whole entry, looked up): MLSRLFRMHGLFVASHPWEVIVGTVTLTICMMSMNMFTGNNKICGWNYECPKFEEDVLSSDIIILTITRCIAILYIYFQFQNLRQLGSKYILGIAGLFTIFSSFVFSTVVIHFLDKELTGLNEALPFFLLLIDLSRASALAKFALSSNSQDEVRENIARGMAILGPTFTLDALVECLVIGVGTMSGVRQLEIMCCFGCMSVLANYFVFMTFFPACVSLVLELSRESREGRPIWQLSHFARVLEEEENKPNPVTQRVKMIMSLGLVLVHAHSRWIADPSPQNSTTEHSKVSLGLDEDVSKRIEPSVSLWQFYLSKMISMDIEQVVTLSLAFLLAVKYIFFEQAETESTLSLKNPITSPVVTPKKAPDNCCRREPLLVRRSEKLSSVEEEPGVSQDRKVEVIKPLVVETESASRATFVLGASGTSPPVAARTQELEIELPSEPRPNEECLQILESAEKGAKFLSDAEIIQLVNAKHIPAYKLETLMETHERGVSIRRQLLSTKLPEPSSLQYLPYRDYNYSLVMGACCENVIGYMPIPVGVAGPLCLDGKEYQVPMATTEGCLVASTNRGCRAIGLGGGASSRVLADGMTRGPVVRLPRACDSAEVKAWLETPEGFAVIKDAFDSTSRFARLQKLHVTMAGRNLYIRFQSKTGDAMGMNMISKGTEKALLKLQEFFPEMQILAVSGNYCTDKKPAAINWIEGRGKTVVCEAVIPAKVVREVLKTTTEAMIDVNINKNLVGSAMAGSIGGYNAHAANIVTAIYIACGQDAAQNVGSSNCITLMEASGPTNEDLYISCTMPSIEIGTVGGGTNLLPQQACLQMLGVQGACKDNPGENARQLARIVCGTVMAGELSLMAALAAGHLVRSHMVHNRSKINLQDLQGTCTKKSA

SMILES | Control [1] [%] | Control [2] [%] | Control [3] [%] | Control [4] [%] | Control [5] [%] | Control [6] [%]
CC(C)CCC[C@@H](C)[C@H]1CC(=O)C2=C3CC[C@H]4C[C@@H](O)CC[C@]4(C)[C@H]3CC[C@@]21C | 24.4 | 35.8 | 52.1 | 42.2 | 100 | 61.9
C[C@H](CCCC(C)(C)O)C1CC(=O)C2=C3CCC4CC(O)CCC4(C)C3CCC21C (some centres not stated) | 21.5 | 34.2 | 33.5 | 32.2 | 100 | 63.4
